One assay addresses D(2) dopamine receptor (Homo sapiens, UniProt P14416). In words: Displacement of [3H]-methylspiperone from dopamine D2L receptor (unknown origin) after 60 mins. The essentials: (§1)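 Receptor membranes incubated at 27 °C, 60 min for D2L and 30 min for D3, with [3H]methylspiperone (0.2 nM for D2L, 0.25 nM for D3) and test compound at a range of concentrations. Buffer was 50 mM Tris-HCl pH 7.4, 10 mM MgCl2, 1 mM EDTA, 120 mM NaCl. Nonspecific binding defined with haloperidol (D2) or GR103691 (D3). IC50 obtained by nonlinear regression.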
(Displacement assays read how much labelled ligand stays bound in the presence of the test substance.)

Assay [1] has as its target T1, 5-hydroxytryptamine receptor 2C (Homo sapiens, UniProt P28335).
T1 sequence (P28335 whole entry): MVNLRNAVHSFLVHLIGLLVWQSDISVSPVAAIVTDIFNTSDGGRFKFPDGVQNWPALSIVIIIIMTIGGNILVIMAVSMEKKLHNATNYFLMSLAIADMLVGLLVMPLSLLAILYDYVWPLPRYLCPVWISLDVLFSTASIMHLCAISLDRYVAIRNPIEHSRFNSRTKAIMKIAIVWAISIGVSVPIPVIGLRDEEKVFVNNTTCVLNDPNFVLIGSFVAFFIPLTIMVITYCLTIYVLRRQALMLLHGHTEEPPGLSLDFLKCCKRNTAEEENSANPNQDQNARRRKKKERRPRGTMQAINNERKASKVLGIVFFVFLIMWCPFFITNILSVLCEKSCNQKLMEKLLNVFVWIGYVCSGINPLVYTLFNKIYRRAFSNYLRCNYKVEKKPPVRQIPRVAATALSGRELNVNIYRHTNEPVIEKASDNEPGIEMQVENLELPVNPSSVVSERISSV
In words: Displacement of [3H]-mesulergine from human recombinant 5HT-2C receptor expressed in CHOK1 cell membranes after 30 mins. On the set-up: species or system CHO-K1. In outline: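 Frozen CHO-K1 membranes expressing recombinant human 5-HT2C incubated with 1 nM [3H]mesulergine in 50 mM Tris-HCl pH 7.4 containing 0.1% ascorbic acid and pargyline. Mianserin defined nonspecific binding.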

Assay [2] is described as follows: Displacement of [3H]-YM-09151-2 from cloned dopamine D4.2 receptor (unknown origin) expressed in Sf9 cells after 60 mins. More on the design: species or system Homo sapiens. In outline: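 Sf9 membranes with cloned D4.2 receptor incubated with 0.2 nM [3H]YM-09151-2 for 60 min at 27 °C in 50 mM Tris-HCl pH 7.4, 5 mM MgCl2, 5 mM EDTA, 5 mM KCl, 1.5 mM CaCl2. Clozapine defined nonspecific binding. Filtered on glass-fiber filters presoaked in 0.3% PEI.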

For a further assay, the target named is D(3) dopamine receptor (Homo sapiens, UniProt P35462). In words: Displacement of [3H]-methylspiperone from dopamine D3 receptor (unknown origin) after 30 mins. In outline: as §1
Sequence of D(3) dopamine receptor (P35462 whole entry): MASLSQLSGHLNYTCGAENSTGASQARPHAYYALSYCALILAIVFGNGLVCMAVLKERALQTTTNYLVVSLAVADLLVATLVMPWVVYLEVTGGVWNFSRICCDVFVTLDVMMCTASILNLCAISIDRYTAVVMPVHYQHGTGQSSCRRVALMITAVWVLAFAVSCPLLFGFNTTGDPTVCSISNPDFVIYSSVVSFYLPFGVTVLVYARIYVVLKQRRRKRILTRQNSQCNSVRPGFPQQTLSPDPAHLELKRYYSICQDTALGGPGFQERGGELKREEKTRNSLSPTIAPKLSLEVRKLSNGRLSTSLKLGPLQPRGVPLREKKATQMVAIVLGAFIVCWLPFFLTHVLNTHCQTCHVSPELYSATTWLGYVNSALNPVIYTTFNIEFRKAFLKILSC
Assay [3] has as its target 5-hydroxytryptamine receptor 2A (Homo sapiens, UniProt P28223). In words: Displacement of [3H]-ketanserin from human recombinant 5HT-2A receptor expressed in CHOK1 cell membranes after 60 mins. More on the design: species or system CHO-K1. In outline:
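Buffer was 50 mM Tris-HCl pH 7.4 with 5 mM CaCl2 and 0.1% ascorbic acid. Test compound added at a range of concentrations.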

Assay [4] addresses T2, Alpha-1A adrenergic receptor (Homo sapiens, UniProt P35348).
T2 sequence (P35348 whole entry): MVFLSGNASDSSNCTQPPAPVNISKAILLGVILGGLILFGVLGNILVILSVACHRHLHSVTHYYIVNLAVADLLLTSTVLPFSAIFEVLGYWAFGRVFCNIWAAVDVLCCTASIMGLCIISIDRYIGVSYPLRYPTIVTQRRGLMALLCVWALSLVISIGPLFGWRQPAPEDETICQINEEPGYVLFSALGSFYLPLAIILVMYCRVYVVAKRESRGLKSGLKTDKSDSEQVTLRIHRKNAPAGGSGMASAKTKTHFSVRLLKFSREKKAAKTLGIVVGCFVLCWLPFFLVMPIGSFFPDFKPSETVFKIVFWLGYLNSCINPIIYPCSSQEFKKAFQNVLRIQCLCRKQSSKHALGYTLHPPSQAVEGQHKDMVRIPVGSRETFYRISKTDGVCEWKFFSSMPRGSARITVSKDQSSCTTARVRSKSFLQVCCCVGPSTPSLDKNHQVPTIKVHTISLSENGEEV
In words: Binding affinity to adrenergic alpha1A receptor (unknown origin).

The species named for assay [5] is Homo sapiens. In words: Selectivity ratio of IC50 for human recombinant 5HT-2B receptor to IC50 for human recombinant 5HT-2A receptor.
Assay [6] concerns the target 5-hydroxytryptamine receptor 6 (Homo sapiens, UniProt P50406). In words: Displacement of [3H]-LSD from human recombinant 5HT-6 receptor expressed in CHOK1 cell membranes after 60 mins. More on the design: species or system CHO-K1. In outline: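 CHO-K1 membranes expressing human 5-HT6 incubated with 1 nM [3H]LSD for 60 min at 27 °C in 50 mM Tris-HCl pH 7.4 containing 4 mM CaCl2 and 0.1% ascorbic acid. Terminated by filtration on glass-fiber filters presoaked in 0.5% PEI. Methiothepin defined nonspecific binding.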

Assay [7] deals with 5-hydroxytryptamine receptor 7 (Homo sapiens, UniProt P34969). In words: Displacement of [3H]-LSD from human recombinant 5HT-7 receptor expressed in CHOK1 cell membranes after 120 mins. More on the design: species or system CHO-K1. The essentials: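 CHO-K1 membranes expressing human 5-HT7 incubated with 3 nM [3H]LSD for 120 min at 27 °C in 50 mM Tris-HCl pH 7.4, 10 mM MgSO4, 0.5 mM EDTA. Filtered on glass-fiber filters presoaked in 0.3% PEI. Methiothepin defined nonspecific binding.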
Sequence of 5-hydroxytryptamine receptor 7 (P34969 whole entry): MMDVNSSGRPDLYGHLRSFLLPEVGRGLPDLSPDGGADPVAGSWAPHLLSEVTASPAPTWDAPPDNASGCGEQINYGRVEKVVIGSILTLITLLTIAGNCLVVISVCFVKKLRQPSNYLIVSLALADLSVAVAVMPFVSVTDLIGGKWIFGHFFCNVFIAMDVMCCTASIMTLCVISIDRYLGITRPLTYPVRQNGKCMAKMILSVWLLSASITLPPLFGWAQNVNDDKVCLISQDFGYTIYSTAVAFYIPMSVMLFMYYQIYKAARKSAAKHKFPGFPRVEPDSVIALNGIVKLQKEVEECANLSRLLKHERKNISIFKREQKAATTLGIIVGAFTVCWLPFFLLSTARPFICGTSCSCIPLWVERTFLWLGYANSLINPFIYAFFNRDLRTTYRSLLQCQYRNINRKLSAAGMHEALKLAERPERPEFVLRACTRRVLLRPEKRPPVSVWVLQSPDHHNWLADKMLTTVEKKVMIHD

The target of assay [8] is 5-hydroxytryptamine receptor 2B (Homo sapiens, UniProt P41595). The assay is described as follows: Displacement of […] from human recombinant 5HT-2B receptor.
Sequence of 5-hydroxytryptamine receptor 2B (P41595 whole entry): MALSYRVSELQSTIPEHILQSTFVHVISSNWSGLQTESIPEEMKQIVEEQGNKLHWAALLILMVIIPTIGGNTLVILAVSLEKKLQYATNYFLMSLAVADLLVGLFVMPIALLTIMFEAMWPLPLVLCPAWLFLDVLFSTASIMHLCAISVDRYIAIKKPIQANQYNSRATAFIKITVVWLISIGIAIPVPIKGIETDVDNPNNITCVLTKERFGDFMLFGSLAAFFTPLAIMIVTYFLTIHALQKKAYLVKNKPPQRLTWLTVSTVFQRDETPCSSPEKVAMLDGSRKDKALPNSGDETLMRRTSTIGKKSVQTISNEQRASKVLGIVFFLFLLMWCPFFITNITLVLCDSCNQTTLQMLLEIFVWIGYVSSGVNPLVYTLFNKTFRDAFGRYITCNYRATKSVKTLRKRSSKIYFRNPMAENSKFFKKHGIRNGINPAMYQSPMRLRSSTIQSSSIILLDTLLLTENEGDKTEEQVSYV
The test system of assay [9] is Mus musculus. The assay is described as follows: Antiobesity activity in C57BL/6 mouse assessed as inhibition of food intake at 50 mg/kg, ip measured after 2 to 12 hrs relative to vehicle-treated control. In kind it is functional. The note with it: C57BL/6, ip, route intraperitoneal. The essentials:
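Male mice were acclimated 1 week at 23 ± 3 °C and 50 ± 20% humidity, then fasted 24 h. They were dosed once intraperitoneally with vehicle or compound: 50 mg/kg in C57BL/6, or 12.5, 25 or 50 mg/kg in B6.V-Lep^ob/J. Food intake was measured at 2, 6 and 12 h versus vehicle control.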

Assay [10] is filed under the species Homo sapiens. The assay is described as follows: Selectivity ratio of IC50 for human recombinant 5HT-2B receptor to IC50 for human recombinant 5HT-2C receptor.
Assay [11] concerns Mus musculus. The assay is described as follows: Antiobesity activity in C57BL/6 mouse assessed as inhibition of body weight gain at 50 mg/kg, ip measured after 2 to 12 hrs relative to vehicle-treated control. In kind it is functional. The note with it: C57BL/6, ip, route intraperitoneal.
The target in assay [12] is T3, Alpha-2A adrenergic receptor (Homo sapiens, UniProt P08913).
T3 sequence (P08913 whole entry): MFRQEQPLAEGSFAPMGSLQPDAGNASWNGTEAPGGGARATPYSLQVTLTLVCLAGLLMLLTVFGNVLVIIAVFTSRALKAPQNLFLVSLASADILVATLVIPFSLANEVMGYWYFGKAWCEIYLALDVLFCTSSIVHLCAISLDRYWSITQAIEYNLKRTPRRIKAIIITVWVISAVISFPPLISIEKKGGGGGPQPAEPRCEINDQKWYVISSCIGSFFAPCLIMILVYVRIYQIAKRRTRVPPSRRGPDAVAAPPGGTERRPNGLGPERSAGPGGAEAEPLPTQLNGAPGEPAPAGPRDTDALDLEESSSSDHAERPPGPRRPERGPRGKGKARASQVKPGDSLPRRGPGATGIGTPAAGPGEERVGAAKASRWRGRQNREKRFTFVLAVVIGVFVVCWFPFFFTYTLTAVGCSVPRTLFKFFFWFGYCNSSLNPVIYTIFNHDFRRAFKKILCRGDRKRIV
The assay is described as follows: Binding affinity to adrenergic alpha2A receptor (unknown origin).

Assay [13] addresses T4, 5-hydroxytryptamine receptor 1A (Homo sapiens, UniProt P08908).
T4 sequence (P08908 whole entry): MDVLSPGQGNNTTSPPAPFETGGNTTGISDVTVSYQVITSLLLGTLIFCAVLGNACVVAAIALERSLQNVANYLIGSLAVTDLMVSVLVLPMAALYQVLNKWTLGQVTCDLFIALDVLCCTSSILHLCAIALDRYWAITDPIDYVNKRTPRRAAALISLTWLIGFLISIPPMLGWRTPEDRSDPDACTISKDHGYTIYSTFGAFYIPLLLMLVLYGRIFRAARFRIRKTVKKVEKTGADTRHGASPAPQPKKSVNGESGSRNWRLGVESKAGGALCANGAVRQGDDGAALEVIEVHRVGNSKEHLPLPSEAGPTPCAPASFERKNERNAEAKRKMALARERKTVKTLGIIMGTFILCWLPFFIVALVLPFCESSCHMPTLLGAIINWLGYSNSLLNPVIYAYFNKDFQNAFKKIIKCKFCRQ
The assay is described as follows: Displacement from [3H]8-OH-DPAT from human recombinant 5HT-1A receptor expressed in HEK293 cells after 120 mins. In kind it is cell-based. The essentials:
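Membranes from HEK293-EBNA cells stably expressing recombinant human 5-HT1A. Incubated with 2 nM [3H]8-OH-DPAT and test compound at a range of concentrations in 50 mM Tris-HCl pH 7.4 with 5 mM MgSO4.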

Assay [14] concerns Mus musculus. The assay is described as follows: Antiobesity activity in C57BL/6 mouse assessed as inhibition of food intake at 5.6 mg/kg, ip measured after 2 to 12 hrs relative to vehicle-treated control. Format: functional. The note with it: C57BL/6, ip, route intraperitoneal. The essentials: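 Male C57BL/6 mice acclimated 1 week (23 ± 3 °C, 50 ± 20% humidity), fasted 24 h, then given intraperitoneal vehicle or drug. Food intake measured over intervals of 2, 6 and 12 h and compared with vehicle control.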

Sequence of 5-hydroxytryptamine receptor 2A (P28223 whole entry): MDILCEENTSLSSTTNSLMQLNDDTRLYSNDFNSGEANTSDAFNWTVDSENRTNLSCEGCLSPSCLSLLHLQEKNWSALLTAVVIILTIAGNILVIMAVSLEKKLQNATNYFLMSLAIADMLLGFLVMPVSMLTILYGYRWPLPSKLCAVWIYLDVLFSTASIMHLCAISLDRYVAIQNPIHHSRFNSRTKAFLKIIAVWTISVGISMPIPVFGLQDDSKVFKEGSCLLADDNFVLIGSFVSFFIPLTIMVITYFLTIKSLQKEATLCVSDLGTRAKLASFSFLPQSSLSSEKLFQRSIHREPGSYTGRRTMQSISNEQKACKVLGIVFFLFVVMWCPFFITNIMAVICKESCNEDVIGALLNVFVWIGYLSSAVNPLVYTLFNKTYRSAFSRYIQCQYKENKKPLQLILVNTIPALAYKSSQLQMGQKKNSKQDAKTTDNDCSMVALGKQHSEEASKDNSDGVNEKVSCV
Sequence of 5-hydroxytryptamine receptor 6 (P50406 whole entry): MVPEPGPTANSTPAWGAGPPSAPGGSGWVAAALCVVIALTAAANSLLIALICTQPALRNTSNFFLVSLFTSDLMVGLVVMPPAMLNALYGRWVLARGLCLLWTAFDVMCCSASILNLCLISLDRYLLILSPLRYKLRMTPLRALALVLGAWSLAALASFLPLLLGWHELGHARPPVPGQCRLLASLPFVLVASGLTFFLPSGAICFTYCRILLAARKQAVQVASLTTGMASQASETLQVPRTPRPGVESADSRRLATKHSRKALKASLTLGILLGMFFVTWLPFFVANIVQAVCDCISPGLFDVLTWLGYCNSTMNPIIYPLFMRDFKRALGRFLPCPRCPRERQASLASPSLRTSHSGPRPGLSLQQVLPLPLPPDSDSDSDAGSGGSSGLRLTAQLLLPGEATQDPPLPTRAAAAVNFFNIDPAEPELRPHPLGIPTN
Sequence of D(2) dopamine receptor (P14416 whole entry): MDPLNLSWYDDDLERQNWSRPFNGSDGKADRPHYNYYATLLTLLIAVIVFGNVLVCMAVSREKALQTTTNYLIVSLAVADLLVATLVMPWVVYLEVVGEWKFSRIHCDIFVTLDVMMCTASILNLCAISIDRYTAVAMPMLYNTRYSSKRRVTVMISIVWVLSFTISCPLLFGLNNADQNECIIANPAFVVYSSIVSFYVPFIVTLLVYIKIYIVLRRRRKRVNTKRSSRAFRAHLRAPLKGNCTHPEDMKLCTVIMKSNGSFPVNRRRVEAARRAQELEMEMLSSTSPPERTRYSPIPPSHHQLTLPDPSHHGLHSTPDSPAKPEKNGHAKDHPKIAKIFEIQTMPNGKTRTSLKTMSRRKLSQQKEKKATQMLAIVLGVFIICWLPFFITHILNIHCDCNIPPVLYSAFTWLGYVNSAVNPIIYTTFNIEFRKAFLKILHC

The IC50 is the midpoint of a concentration-inhibition curve. A word on the inhibition in vivo: it is the share of the control response that was lost under treatment. For `c1ccc(Cc2nc3c(c(Nc4ccccc4)n2)CCNCC3)cc1`, the half-maximal inhibitory concentration (IC50) on D(2) dopamine receptor worked out at 147 nM; in assay [1], 1.98 nM; in [2], 112 nM; on D(3) dopamine receptor, 272 nM; in assay [3], 2.69 nM; in [4], 1390 nM. Moreover, the IC50 in [6] was 36.8 nM; in [7], 1560 nM; in [8], 89 nM; in assay [12], greater than 10000 nM; in assay [13], 395 nM. For the same compound, the Ratio IC50 was found to be 33.1 in the assay filed under Homo sapiens [5] and 44.9 in the assay listed under Homo sapiens [10]. In addition, the results for the inhibition in vivo at 50 mg/kg in the assay with Mus musculus [9] and in the assay with Mus musculus [11] were 64.2% and 71.8%, respectively.
With `Clc1cccc(N2CCNCC2)c1` [CHLOROPHENYLPIPERAZINE], the inhibition in vivo at 5.6 mg/kg in the assay on Mus musculus [14] amounted to 13.1%.

(Values after ChEMBL document CHEMBL2390866, “Novel pyrimidoazepine analogs as serotonin 5-HT(2A) and 5-HT(2C) receptor ligands for the treatment of obesity” (Eur J Med Chem, 2013).)
